According to ChEMBL document CHEMBL1123521, “Isozyme-specific enzyme inhibitors. 10. Adenosine 5'-triphosphate derivatives as substrates or inhibitors of methionine adenosyltransferases of rat normal and hepatoma tissues” (J Med Chem, 1986):

Experiments:
[1] = molecular target: T1, S-adenosylmethionine synthase isoform type-2 (Rattus norvegicus, UniProt P18298); experiment: Inhibitory constant against rat kidney Methionine adenosyltransferase II
Outline: (§1)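 MAT-II from rat kidney extract, taken through DEAE chromatography and diluted 10-fold daily. Duplicate 30-min incubations at 37 °C in 150 mM KCl–15 mM MgCl2–5 mM DTT–50 mM Tris-HCl pH 8.2 with 60 μM [14C]methionine. Mg-complexed inhibitor used at two levels (1-5 × Ki) against six to eight Mg-ATP levels (0.5-4.0 × KM). Product counted on phosphocellulose disks.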

[2] = molecular target: T2, S-adenosylmethionine synthetase (MAT 1 and MAT 2) (Rattus norvegicus, UniProt P13444+P18298); experiment: […] rat Methionine adenosyltransferase was reported; format: protein assay
Outline: (§2)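 MAT-T partly purified from rat Novikoff hepatoma cells grown intraperitoneally in rats: cytosol extract, DEAE-cellulose, stored at -20 °C, diluted 10-fold for use. Assay run in duplicate, 37 °C for 30 min, in 150 mM KCl–15 mM MgCl2–5 mM DTT–50 mM Tris-HCl pH 8.2 with 60 μM [14C]methionine. Inhibitors given as 1:1 Mg complexes at two levels of 1-5 × Ki, with six to eight Mg-ATP levels (0.5-4.0 × KM).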

[3] = molecular target: T2, S-adenosylmethionine synthetase (MAT 1 and MAT 2); experiment: Competitive inhibition of rat methionine adenosyltransferase, activity expressed as Ki; format: protein assay; outline: as §2
[4] = molecular target: T1, S-adenosylmethionine synthase isoform type-2; experiment: Inhibitory constant against rat kidney Methionine adenosyltransferase II, activity expressed as Ki; outline: as §1
[5] = molecular target: T3, S-adenosylmethionine synthase isoform type-1 (Rattus norvegicus, UniProt P13444); experiment: Inhibitory constant against rat liver Methionine adenosyltransferase I, activity expressed as Ki
Outline: (§3)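 Rat liver MAT-I, prepared free of MAT-II and MAT-III and diluted 5-fold. Duplicate assays at 37 °C, 30 min, in 150 mM KCl–7.5 mM MgSO4–2 mM DTT–50 mM HEPES pH 7.5 with 380 μM [14C]methionine. Two inhibitor levels (1:1 Mg complexes, 1-5 × Ki) run against six to eight Mg-ATP levels spanning 0.5-4.0 × KM. Ki taken from kinetic plots.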

[6] = molecular target: T3, S-adenosylmethionine synthase isoform type-1; experiment: Inhibitory constant against rat liver Methionine adenosyltransferase I; outline: as §3
[7] = molecular target: T2, S-adenosylmethionine synthetase (MAT 1 and MAT 2); experiment: Inhibitory constant against rat methionine adenosyltransferase was reported; format: protein assay; outline: as §2

T1 sequence (P18298 whole entry, canonical isoform): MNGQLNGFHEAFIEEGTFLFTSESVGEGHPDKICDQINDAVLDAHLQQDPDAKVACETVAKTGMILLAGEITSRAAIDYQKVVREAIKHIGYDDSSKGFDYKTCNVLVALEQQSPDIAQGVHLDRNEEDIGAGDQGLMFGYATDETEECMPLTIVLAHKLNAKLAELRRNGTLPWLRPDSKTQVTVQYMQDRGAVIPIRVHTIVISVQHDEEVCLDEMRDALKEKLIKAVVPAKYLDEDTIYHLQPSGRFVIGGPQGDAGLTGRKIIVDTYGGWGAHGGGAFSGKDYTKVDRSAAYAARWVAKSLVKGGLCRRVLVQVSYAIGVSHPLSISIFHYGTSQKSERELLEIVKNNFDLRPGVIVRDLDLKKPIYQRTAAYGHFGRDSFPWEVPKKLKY
T3 sequence (P13444 whole entry, canonical isoform): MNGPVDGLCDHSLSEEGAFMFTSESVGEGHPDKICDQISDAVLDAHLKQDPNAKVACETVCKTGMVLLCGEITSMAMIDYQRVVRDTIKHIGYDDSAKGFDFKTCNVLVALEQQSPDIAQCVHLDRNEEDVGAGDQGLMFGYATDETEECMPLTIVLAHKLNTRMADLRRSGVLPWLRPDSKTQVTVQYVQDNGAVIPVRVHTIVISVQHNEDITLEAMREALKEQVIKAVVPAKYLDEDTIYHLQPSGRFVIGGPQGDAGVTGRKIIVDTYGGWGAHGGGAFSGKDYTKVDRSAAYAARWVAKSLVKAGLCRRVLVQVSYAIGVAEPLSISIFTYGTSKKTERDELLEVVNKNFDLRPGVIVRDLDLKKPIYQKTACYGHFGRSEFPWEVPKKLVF

Row | Structure (SMILES) | Ki [1] | Ki [3] | Ki [4] | Ki [2] | also measured
1 | Nc1ncnc2c1ncn2[C@@H]1O[C@H](COP(=O)(O)OP(=O)(O)NP(=O)(O)O)[C@@H](O)[C@H]1O | 5.5 µM |  |  | 0.004 mM | 
2 | CSc1nc2c(N)ncnc2n1[C@@H]1O[C@H](COP(=O)(O)OP(=O)(O)OP(=O)(O)O)[C@@H](O)[C@H]1O |  |  |  | 0.53 mM | 
3 | CSc1nc(N)c2ncn([C@@H]3O[C@H](COP(=O)(O)OP(=O)(O)OP(=O)(O)O)[C@@H](O)[C@H]3O)c2n1 | 600 µM |  |  | 0.11 mM | 
4 | Nc1ncnc2c1nc(SCCC(N)C(=O)O)n2C1O[C@H](COP(=O)(O)OP(=O)(O)OP(=O)(O)O)[C@@H](O)[C@H]1O (stereo not given in full) | 520 µM |  |  |  | Ki [6]: 3.3 mM
5 | Nc1ncnc2c1ncn2[C@@H]1O[C@H](COP(=O)(O)CP(=O)(O)OP(=O)(O)O)[C@@H](O)[C@H]1O [DIPHOSPHOMETHYLPHOSPHONIC ACID ADENOSYL ESTER] | 300 µM |  |  | 0.34 mM | 

The next lines start with results.

Row | Ki [1] | Ki [3] | Ki [4] | Structure (SMILES) | Ki [2] | also measured
6 |  | 0.08 mM | 190 µM | CC(OP(=O)(O)OP(=O)(O)OP(=O)(O)O)[C@H]1O[C@@H](n2cnc3c(N)ncnc32)[C@H](O)[C@@H]1O (stereo not given in full) |  | Ki [5]: 9 µM
7 |  | 0.037 mM | 48 µM | CCCC(OP(=O)(O)OP(=O)(O)OP(=O)(O)O)[C@H]1O[C@@H](n2cnc3c(N)ncnc32)[C@H](O)[C@@H]1O (stereo not given in full) |  | 
8 |  | 0.17 mM | 140 µM | CO[C@@H]1[C@H](O)[C@@H](COP(=O)(O)OP(=O)(O)OP(=O)(O)O)O[C@H]1n1cnc2c(N)ncnc21 |  | 
9 |  | 0.18 mM | 170 µM | CO[C@H]1[C@@H](O)[C@H](n2cnc3c(N)ncnc32)O[C@@H]1COP(=O)(O)OP(=O)(O)OP(=O)(O)O |  | 
10 | 530 µM |  |  | CCCCNc1ncnc2c1ncn2C1O[C@H](COP(=O)(O)OP(=O)(O)OP(=O)(O)O)[C@@H](O)[C@H]1O (stereo not given in full) |  | Ki [7]: 0.21 mM
